How the values were obtained:
Rattus norvegicus [1] = experiment: Biodistribution of compound in rats kidney after an intravenous injection was measured at 30 min; format: ADME, organism-based; conditions: in vivo, 0.5 h
Method in brief: (§1)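 Male Sprague-Dawley rats (225-300 g), free access to food and water. Under ether anesthesia, given 0.2 mL saline containing 125I-labelled ligand (2-5 μCi, ~2200 Ci/mmol) into the femoral vein. Killed by cardiac excision at set times. Organs removed, weighed and gamma-counted. % dose/organ is taken against diluted injectate aliquots, with blood and muscle assumed to be 7% and 40% of body weight. Mean of 3 rats ± std dev.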

Rattus norvegicus [2] = experiment: Regional brain distribution of compound in rats cerebellum after an intravenous injection was measured at 4 hr; format: ADME, organism-based; conditions: in vivo
Method in brief: (§2)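 After femoral-vein injection of [125I]-labeled ligand (2-5 μCi, ~2200 Ci/mmol, 0.2 mL saline, ether anesthesia) into male Sprague-Dawley rats (225-300 g), brains were dissected into cortex, striatum and cerebellum, weighed and gamma-counted. % dose/gram calculated against diluted initial dose; regional ratio = % dose/gram of region divided by that of cerebellum.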

Rattus norvegicus [3] = experiment: Regional brain distribution of compound in rats cerebellum after an intravenous injection was measured at 30 min; format: ADME, organism-based; conditions: in vivo, 0.5 h; method in brief: as §2
Rattus norvegicus [4] = experiment: Biodistribution ratio measured as the ratio of compound present in brain to that of blood at 30 minutes after intravenous injection; format: ADME, organism-based; conditions: 0.5 h
Method in brief: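 Male Sprague-Dawley rats (225-300 g) given 0.2 mL saline containing [125I]-labeled ligand (2-5 μCi, ~2200 Ci/mmol) via femoral vein under ether anesthesia; sacrificed at set times by cardiac excision. Brain and blood weighed and gamma-counted against diluted injectate; ratio taken from % dose/gram values, 3 rats per time point.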

Rattus norvegicus [5] = experiment: Biodistribution of compound in rats heart after an intravenous injection was measured at 2 min; format: ADME, organism-based; conditions: in vivo; method in brief: as §1
Rattus norvegicus [6] = experiment: Biodistribution of compound in rats liver after an intravenous injection was measured at 30 min; format: ADME, organism-based; conditions: in vivo, 0.5 h; method in brief: as §1
Rattus norvegicus [7] = experiment: Ratio of regional brain distribution in striatum to that of cerebellum at 4 hr after intravenous injection; format: ADME, organism-based; conditions: in vivo; method in brief: as §2
Rattus norvegicus [8] = experiment: Biodistribution of compound in rats spleen after an intravenous injection was measured at 4 hr; format: ADME, organism-based; conditions: in vivo; method in brief: as §1
Rattus norvegicus [9] = experiment: Biodistribution of compound in rats muscle after an intravenous injection was measured at 2 min; format: ADME, organism-based, Muscle tissue; conditions: in vivo; method in brief: as §1
Rattus norvegicus [10] = experiment: Regional brain distribution of compound in rats striatum after an intravenous injection was measured at 1 hr; format: ADME, organism-based; conditions: in vivo; method in brief: as §2
Rattus norvegicus [11] = experiment: Biodistribution of compound in rats thyroid after an intravenous injection was measured at 24 hr; format: ADME, organism-based, Thyroid gland; conditions: in vivo
Method in brief: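 Male Sprague-Dawley rats (225-300 g), free access to food and water; under ether anesthesia, 0.2 mL saline containing [125I]-labeled ligand (2-5 μCi, ~2200 Ci/mmol) injected into femoral vein; killed by cardiac excision under ether at set times. […] removed, weighed, gamma-counted; % dose/organ from comparison with diluted aliquots of injectate; mean of 3 rats ± std dev.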

Rattus norvegicus [12] = experiment: Biodistribution of compound in rats muscle after an intravenous injection was measured at 24 hr; format: ADME, organism-based, Muscle tissue; conditions: in vivo; method in brief: as §1
Rattus norvegicus [13] = experiment: Biodistribution of compound in rats skin after an intravenous injection was measured at 24 hr; format: ADME, organism-based, Zone of skin; conditions: in vivo; method in brief: as §1
Rattus norvegicus [14] = experiment: Biodistribution of compound in rats blood after an intravenous injection was measured at 24 hr; format: ADME, organism-based; conditions: in vivo; method in brief: as §1
Rattus norvegicus [15] = experiment: Biodistribution of compound in rats heart after an intravenous injection was measured at 4 hr; format: ADME, organism-based; conditions: in vivo; method in brief: as §1
Rattus norvegicus [16] = experiment: Biodistribution of compound in rats heart after an intravenous injection was measured at 1 hr; format: ADME, organism-based; conditions: in vivo; method in brief: as §1
Rattus norvegicus [17] = experiment: Biodistribution of compound in rats brain after an intravenous injection was measured at 24 hr; format: ADME, organism-based; conditions: in vivo
Method in brief: (§3)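 Rats (male Sprague-Dawley, 225-300 g) given the 125I ligand (2-5 μCi, ~2200 Ci/mmol) in 0.2 mL saline via the femoral vein under ether anesthesia, then killed at set times. Whole brain removed, weighed and gamma-counted. % dose/organ is taken against diluted injectate aliquots. Mean of 3 rats ± std dev.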

Rattus norvegicus [18] = experiment: Biodistribution of compound in rats lung after an intravenous injection was measured at 30 min; format: ADME, organism-based; conditions: in vivo, 0.5 h; method in brief: as §1
Rattus norvegicus [19] = experiment: Biodistribution of compound in rats brain after an intravenous injection was measured at 30 min; format: ADME, organism-based; conditions: in vivo, 0.5 h; method in brief: as §3
[20] = Ratio of regional brain distribution in striatum to that of cerebellum at 2 min after intravenous injection; format: functional; method in brief: as §2
Rattus norvegicus [21] = experiment: Biodistribution of compound in rats blood after an intravenous injection was measured at 4 hr; format: ADME, organism-based; conditions: in vivo; method in brief: as §1
Rattus norvegicus [22] = experiment: Biodistribution of compound in rats spleen after an intravenous injection was measured at 24 hr; format: ADME, organism-based; conditions: in vivo; method in brief: as §1
Rattus norvegicus [23] = experiment: Biodistribution of compound in rats muscle after an intravenous injection was measured at 1 hr; format: ADME, organism-based, Muscle tissue; conditions: in vivo; method in brief: as §1
Rattus norvegicus [24] = experiment: Biodistribution of compound in rats blood after an intravenous injection was measured at 30 min; format: ADME, organism-based; conditions: in vivo, 0.5 h; method in brief: as §1
Rattus norvegicus [25] = experiment: Biodistribution of compound in rats spleen after an intravenous injection was measured at 1 hr; format: ADME, organism-based; conditions: in vivo; method in brief: as §1
Rattus norvegicus [26] = experiment: Biodistribution of compound in rats muscle after an intravenous injection was measured at 30 min; format: ADME, organism-based, Muscle tissue; conditions: in vivo, 0.5 h; method in brief: as §1
Rattus norvegicus [27] = experiment: Biodistribution of compound in rats liver after an intravenous injection was measured at 1 hr; format: ADME, organism-based; conditions: in vivo; method in brief: as §1
Rattus norvegicus [28] = experiment: Biodistribution of compound in rats muscle after an intravenous injection was measured at 4 hr; format: ADME, organism-based, Muscle tissue; conditions: in vivo; method in brief: as §1

Biodistribution (Rattus norvegicus [1]): 0.945 | Biodistribution (Rattus norvegicus [2]): 0.011 | Biodistribution (Rattus norvegicus [3]): 0.248 | Biodistribution (Rattus norvegicus [4]): 12.7% | Biodistribution (Rattus norvegicus [5]): 1.14 | Biodistribution (Rattus norvegicus [6]): 11.45 | Biodistribution (Rattus norvegicus [7]): 56.5 | Biodistribution (Rattus norvegicus [8]): 0.015 | Biodistribution (Rattus norvegicus [9]): 10.8 | Biodistribution (Rattus norvegicus [10]): 1.455 | Biodistribution (Rattus norvegicus [11]): 0.268 | Biodistribution (Rattus norvegicus [12]): 0.201 | Biodistribution (Rattus norvegicus [13]): 0.288 | Biodistribution (Rattus norvegicus [14]): 0.046 | Biodistribution (Rattus norvegicus [15]): 0.014 | Biodistribution (Rattus norvegicus [16]): 0.088 | Biodistribution (Rattus norvegicus [17]): 0.001 | Biodistribution (Rattus norvegicus [18]): 1.24 | Biodistribution (Rattus norvegicus [19]): 0.798 | Biodistribution (Rattus norvegicus [21]): 0.254 | Biodistribution (Rattus norvegicus [22]): 0.001 | Biodistribution (Rattus norvegicus [23]): 8.59 | Biodistribution (Rattus norvegicus [24]): 0.773 | Biodistribution (Rattus norvegicus [25]): 0.123 | Biodistribution (Rattus norvegicus [26]): 9.3 | Biodistribution (Rattus norvegicus [27]): 9.814 | Biodistribution (Rattus norvegicus [28]): 1.17
SMILES: CN1CCc2cc(Cl)c(O)cc2[C@@H](c2cccc(I)c2)C1
Ratio [20]: 1.28

Source: ChEMBL document CHEMBL1125639, “Synthesis and resolution of (+-)-7-chloro-8-hydroxy-1-(3'-iodophenyl)-3-methyl-2,3,4,5-tetrahydro- 1H-3- benzazepine (TISCH): a high affinity and selective iodinated ligand for CNS D1 dopamine receptor” (J Med Chem, 1991)
